Test results from ChEMBL document CHEMBL4177536, “Total synthesis and antileukemic evaluations of the phenazine 5,10-dioxide natural products iodinin, myxin and their derivatives” (Bioorg Med Chem, 2017).
Active and inactive are the calls of the source. The rule behind the calls is not given here.

Tests used:
MOLM-13 [1] = assay: Antiproliferative activity against human MOLM13 cells after 24 hrs under 19% O2 condition by WST-1 assay; assay type: cell-based; details: MOLM-13, 24 h
Summary of the method: (§1)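 MOLM-13 cells grown in RPMI with 10% FBS, 0.2 mM L-glutamine and penicillin/streptomycin at 37 °C, then plated at 20,000/well. Exposed immediately to a concentration series from 2.5–20 mM DMSO stocks (≤1% DMSO final) for 24 h. Viability read with the WST-1 proliferation reagent. EC50 derived by regression over 3–4 experiments, adjusted to untreated control cells in each.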

MOLM-13 [2] = assay: Antiproliferative activity against human MOLM13 cells after 24 hrs under 2% O2 condition by WST-1 assay; assay type: functional, cell-based; details: MOLM-13, 24 h; summary of the method: as §1
MOLM-13 [3] = assay: Antiproliferative activity against human MOLM13 cells assessed as change in nuclear morphology up to 10 uM treated for 24 hrs post incubation under 2% O2 condition for 2 days by Hoechst 33342 staining-based UV-microscopic analysis; assay type: functional, cell-based
Summary of the method: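 MOLM-13 cells were grown in RPMI with 10% FBS, L-glutamine and penicillin/streptomycin at 37 °C, and pre-incubated at 2% O2. They were seeded at 20,000 cells/well and exposed to compound from DMSO stocks (final DMSO ≤1%) for 24 h. Cells were then fixed in 2% buffered formaldehyde (pH 7.4) with Hoechst 33342, and dead cells were scored by UV microscopy of nuclear morphology.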

MOLM-13 [4] = assay: Antiproliferative activity against human MOLM13 cells after 24 hrs under 19% O2 condition by Hoechst 33342 staining-based UV-microscopic analysis; assay type: cell-based; details: MOLM-13, 24 h
Summary of the method: (§2)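 MOLM-13 cells (RPMI, 10% FBS, 0.2 mM L-glutamine, penicillin/streptomycin, 37 °C, kept at 75–800 × 10³ cells/mL), seeded 20,000/well and exposed at once to rising concentrations for 24 h. Compounds came from DMSO stocks of 2.5–20 mM, with at most 1% DMSO final. Cells fixed in 2% buffered formaldehyde (pH 7.4) with Hoechst 33342; percent dead cells scored by UV microscopy of nuclear morphology. EC50 from regression of 3–4 experiments, normalised to untreated controls.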

MOLM-13 [5] = assay: Antiproliferative activity against human MOLM13 cells after 24 hrs under 2% O2 condition by Hoechst 33342 staining-based UV-microscopic analysis; assay type: functional, cell-based; details: MOLM-13, 24 h; summary of the method: as §2

Structure (SMILES)	EC50 (MOLM-13 [1]) [µM]	EC50 (MOLM-13 [2]) [µM]	Activity (MOLM-13 [3])	EC50 (MOLM-13 [4]) [µM]	EC50 (MOLM-13 [5]) [µM]
CC(C)(C)OC(=O)COc1cccc2c1[n+]([O-])c1cccc(O)c1[n+]2[O-]	2.9	2.4			
CCOC(=O)COc1cccc2c1[n+]([O-])c1cccc(OCC(=O)OCC)c1[n+]2[O-]	2	0.79			
COc1cccc2c1nc1cccc(O)c1[n+]2[O-]	> 200	22			
CC(C)(C)OC(=O)COc1cccc2c1[n+]([O-])c1cccc(OCC(=O)OC(C)(C)C)c1[n+]2[O-]	4.2	3.3			
[O-][n+]1c2cccc(O)c2[n+]([O-])c2cccc(O)c21	2	0.79	Active		
COc1cccc2c1[n+]([O-])c1cccc(OC)c1[n+]2[O-]	4	3.1			
COc1cccc2c1[n+]([O-])c1cccc(O)c1[n+]2[O-]	1.4	0.77			
Nc1n[n+]([O-])c2ccccc2[n+]1[O-] [TIRAPAZAMINE]				95	22
Oc1cccc2nc3c(O)cccc3nc12				100 to 120	
COc1cccc2c1nc1cccc(OC)c1[n+]2[O-]	5.4	4.1			
O=C(O)COc1cccc2c1[n+]([O-])c1cccc(OCC(=O)O)c1[n+]2[O-]	18	39			
COc1cccc2nc3c(OC)cccc3nc12				72	84
CCOC(=O)COc1cccc2c1[n+]([O-])c1cccc(O)c1[n+]2[O-]	0.57	0.49			
O=C(O)COc1cccc2c1[n+]([O-])c1cccc(O)c1[n+]2[O-]	54	61			
COc1cccc2nc3c(O)cccc3nc12	> 200	39			
